Among the data in ChEMBL document CHEMBL3112487, “Synthesis and antifungal activity of ASP9726, a novel echinocandin with potent Aspergillus hyphal growth inhibition” (2014) are survival, Activity and MIC values, retold here.

Experiment [1] has as its system Aspergillus fumigatus. As to the kind of experiment: Antifungal activity against Aspergillus fumigatus 20030 in ICR mouse invasive pulmonary aspergillosis model assessed as survival rate at 3 mg/kg, iv qd administered for 10 days measured on day 11 relative to control. The class given is functional.
Experiment [2] concerns Aspergillus fumigatus. As to the kind of experiment: Antifungal activity against Aspergillus fumigatus 20030 in ICR mouse invasive pulmonary aspergillosis model assessed as survival rate at 1.5 mg/kg, iv qd administered for 10 days measured on day 11 relative to control. The class given is functional.
Experiment [3] relates to Aspergillus fumigatus. As to the kind of experiment: Antifungal activity against Aspergillus fumigatus 20024 in human serum assessed as formation of small, rounded and compact microcolonies with severely stunted hypha at 4 fold MEC after 48 hrs by microscopic analysis. It counts as functional, organism-based.
For the next experiment, the system named is Nakaseomyces glabratus. As to the kind of experiment: Antifungal activity against echinocandin-resistant Candida glabrata FP2307 in human serum assessed as hyphal growth inhibition after 48 hrs by microscopic analysis. The class given is functional. Summed up:
(§1)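 Susceptibility testing followed CLSI M27-A3 or M38-A2 standards, using human serum as the growth medium. Fungi were exposed to drug and incubated at 37 °C under 5% CO2 for 48 h.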

For the next experiment, the system named is Candida parapsilosis. As to the kind of experiment: Antifungal activity against Candida parapsilosis 20009 in human serum assessed as hyphal growth inhibition after 48 hrs by microscopic analysis. The settings on record: Lodderomyces parapsilosis, 20009, Serum. It counts as functional. Summed up:
as §1

Another experiment concerns Candida albicans. As to the kind of experiment: Antifungal activity against Candida albicans 20015 in human serum assessed as hyphal growth inhibition after 48 hrs by microscopic analysis. It counts as functional. To be noted: Candida albicans, 20015, Serum. The method in brief:
as §1

Experiment [4] has as its system Aspergillus fumigatus. As to the kind of experiment: Antifungal activity against Aspergillus fumigatus 20024 in human serum assessed as hyphal growth inhibition after 48 hrs by microscopic analysis. The class given is functional. To be noted: Aspergillus fumigatus, 20024, Serum. Summed up:
as §1

Experiment [5] concerns Aspergillus fumigatus. As to the kind of experiment: Antifungal activity against Aspergillus fumigatus 20024 in human serum assessed as formation of large microcolonies with elongated hypha in all direction at 4 fold MEC after 48 hrs by microscopic analysis. It counts as functional, organism-based.

Converted amounts (≈) assume the structure as drawn. The source made the active and inactive calls. Bounds are passed on as bounds.

For orientation: MIC means the smallest concentration in the dilution series that meets the test's criterion for growth inhibition. As for `COc1cc(C[C@@H](O)[C@@H]2NC(=O)[C@@H]3C[C@@H](O)CN3C(=O)[C@H]([C@@H](C)O)NC(=O)[C@@H](NC[C@H]3CC[C@H](c4nnc(-c5ccc(N6CCC(OC)(C7CCCCC7)CC6)cc5)s4)CC3)C[C@@H](O)CNC(=O)[C@@H]3[C@@H](O)[C@@H](C)CN3C(=O)[C@H]([C@H](O)CCNC(CO)CO)NC2=O)ccc1O`, in the experiment with Aspergillus fumigatus [1], the survival at 3 mg/kg worked out at 70%. The survival at 1.5 mg/kg in the experiment with Aspergillus fumigatus [2] came to 40%. The result in the experiment on Aspergillus fumigatus [3] was Active. For the same compound, the MIC was 2 µg/mL (≈ 1.48 µM) in the experiment on Nakaseomyces glabratus, 4 µg/mL (≈ 2.96 µM) with Candida parapsilosis, 0.25 µg/mL (≈ 0.185 µM) with Candida albicans and 0.25 µg/mL (≈ 0.185 µM) with Aspergillus fumigatus [4].

Consider `CC[C@H](C)C[C@H](C)CCCCCCCCC(=O)N[C@H]1C[C@@H](O)[C@@H](NCCN)NC(=O)[C@@H]2[C@@H](O)CCN2C(=O)[C@H]([C@H](O)CCN)NC(=O)[C@H]([C@H](O)[C@@H](O)c2ccc(O)cc2)NC(=O)[C@@H]2C[C@@H](O)CN2C(=O)[C@H]([C@@H](C)O)NC1=O` [CASPOFUNGIN], for which the result with Aspergillus fumigatus [5] was inactive. In addition, the survival at 3 mg/kg in the experiment with Aspergillus fumigatus [1] amounted to 20%. For the same compound, the survival at 1.5 mg/kg in the experiment with Aspergillus fumigatus [2] turned out to be 10%. Further, the MIC was more than 64 µg/mL in the experiment with Nakaseomyces glabratus, 64 µg/mL (≈ 58.5 µM) with Candida parapsilosis, 0.25 µg/mL (≈ 0.229 µM) in the experiment on Candida albicans and 0.5 µg/mL (≈ 0.457 µM) with Aspergillus fumigatus [4].
